≈ marks a conversion by molar mass, not a printed value.
How the values were obtained:
Type in all cases: functional
[1] = system: Mycobacteroides abscessus; experiment: Antimicrobial activity against Mycobacterium abscessus isolate MC1448 at day 14 preincubated with 0.1 ug/ml erythromycin for 3 days by broth microdilution method
In short: (§1)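 Clarithromycin MIC by CLSI-conforming broth microdilution. Before testing, cultures were preincubated for 3 days, either in medium alone or in clarithromycin or erythromycin (tested range 0.01–1 μg/ml). Preincubation ran for at least two generations, judged by turbidity increase. Plates were read on day 3 and on extended incubation at days 5 to 14.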

[2] = system: Mycobacteroides abscessus; experiment: Antimicrobial activity against Mycobacterium abscessus isolate MC1448 at day 7 preincubated with 0.1 ug/ml for 3 days by broth microdilution method
In short: (§2)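 Clarithromycin MIC by broth microdilution following CLSI guidelines. Before testing, organisms were preincubated for 3 days in medium alone or in clarithromycin or erythromycin (0.01–1 μg/ml), long enough for at least two generations judged by turbidity increase. MICs were read on day 3 and again on extended incubation out to day 14.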

[3] = system: Mycobacteroides abscessus; experiment: Antimicrobial activity against Mycobacterium abscessus isolate MC879-2 at day 9 preincubated with 0.1 ug/ml for 3 days by broth microdilution method
[4] = system: Mycobacteroides abscessus; experiment: Antimicrobial activity against Mycobacterium abscessus isolate MC879 on day 4 by broth microdilution method; details: isolate MC879, 96 h
[5] = system: Mycobacteroides abscessus; experiment: Antimicrobial activity against Mycobacterium abscessus isolate MC958 on day 4 by broth microdilution method; details: isolate MC958, 96 h
[6] = system: Mycolicibacterium smegmatis; experiment: Antimicrobial activity against Mycobacterium smegmatis transformed with erm allele Mycobacterium abscessus isolate MC879 preincubated with 2 ug/ml erythromycin for 20 to 24 hrs by broth microdilution method
[7] = system: Mycolicibacterium smegmatis; experiment: Antimicrobial activity against Mycobacterium smegmatis transformed with erm allele Mycobacterium abscessus isolate MC958 preincubated with 2 ug/ml erythromycin for 20 to 24 hrs by broth microdilution method
[8] = system: Mycolicibacterium smegmatis; experiment: Antimicrobial activity against Mycobacterium smegmatis transformed with erm allele Mycobacterium abscessus isolate MC879-2 preincubated with 2 ug/ml erythromycin for 20 to 24 hrs by broth microdilution method
[9] = system: Mycolicibacterium smegmatis; experiment: Antimicrobial activity against Mycobacterium smegmatis transformed with erm allele Mycobacterium abscessus isolate MAB30 preincubated with 2 ug/ml erythromycin for 20 to 24 hrs by broth microdilution method
[10] = system: Mycolicibacterium smegmatis; experiment: Antimicrobial activity against Mycobacterium smegmatis transformed with erm allele Mycobacterium abscessus isolate MC1082 preincubated with 2 ug/ml erythromycin for 20 to 24 hrs by broth microdilution method
[11] = system: Mycobacteroides abscessus; experiment: Antimicrobial activity against Mycobacterium abscessus isolate MC724 at day 5 by broth microdilution method; details: isolate MC724, 120 h
In short: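 Clarithromycin MIC by broth microdilution following CLSI guidelines. Organisms were preincubated […], for 3 days before the assay. This allowed at least two generations, judged by the rise in turbidity. The MIC was read at the stated day, with incubation extended from day 3 to as long as 14 days.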

[12] = system: Mycobacteroides abscessus; experiment: Antimicrobial activity against Mycobacterium abscessus isolate MC719 at day 7 by broth microdilution method; details: isolate MC719, 168 h
In short: (§3)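 Clinical M. abscessus isolates were preincubated for 3 days, either in medium alone or in clarithromycin or erythromycin at 0.01 to 1 μg/ml, allowing at least two generations of growth judged by turbidity. The clarithromycin MIC was then determined by CLSI-conforming broth microdilution, with plates read on day 3 and on extended incubation (days 5 to 14).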

[13] = system: Mycobacteroides abscessus; experiment: Antimicrobial activity against Mycobacterium abscessus isolate MC723 at day 7 by broth microdilution method; details: isolate MC723, 168 h; in short: as §3
[14] = system: Mycobacteroides abscessus; experiment: Antimicrobial activity against Mycobacterium abscessus isolate MC958 at day 9 by broth microdilution method; details: isolate MC958, 216 h
[15] = system: Mycobacteroides abscessus; experiment: Antimicrobial activity against Mycobacterium abscessus isolate MC720 at day 9 by broth microdilution method; details: isolate MC720, 216 h; in short: as §2
[16] = system: Mycobacteroides abscessus; experiment: Antimicrobial activity against Mycobacterium abscessus isolate MC879 at day 3 preincubated with 0.1 ug/ml erythromycin for 3 days by broth microdilution method
In short: (§4)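 To test inducible resistance, cultures were preincubated for 3 days in clarithromycin or erythromycin, within 0.01–1 μg/ml. The period was set so cultures passed at least two generations, judged by turbidity increase. Clarithromycin MIC was then determined by CLSI-conforming broth microdilution and read on the stated day, from day 3 up to 14.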

[17] = system: Mycobacteroides abscessus; experiment: Antimicrobial activity against Mycobacterium abscessus isolate MC1028 at day 14 by broth microdilution method; details: isolate MC1028, 336 h; in short: as §1
[18] = system: Mycobacteroides abscessus; experiment: Antimicrobial activity against Mycobacterium abscessus isolate MC1082 at day 3 preincubated with 0.1 ug/ml erythromycin for 3 days by broth microdilution method; in short: as §1
[19] = system: Mycobacteroides abscessus; experiment: Antimicrobial activity against Mycobacterium abscessus isolate MC1028 at day 5 preincubated with 0.1 ug/ml erythromycin for 3 days by broth microdilution method; in short: as §1
[20] = system: Mycobacteroides abscessus; experiment: Antimicrobial activity against Mycobacterium abscessus isolate MC1082 at day 5 preincubated with 0.1 ug/ml erythromycin for 3 days by broth microdilution method; in short: as §1
[21] = system: Mycobacteroides abscessus; experiment: Antimicrobial activity against Mycobacterium abscessus isolate MC719 at day 7 preincubated with 0.1 ug/ml erythromycin for 3 days by broth microdilution method; in short: as §2
[22] = system: Mycobacteroides abscessus; experiment: Antimicrobial activity against Mycobacterium abscessus isolate MC719 at day 9 preincubated with 0.1 ug/ml erythromycin for 3 days by broth microdilution method; in short: as §2
[23] = system: Mycobacteroides abscessus; experiment: Antimicrobial activity against Mycobacterium abscessus isolate MC720 at day 9 preincubated with 0.1 ug/ml erythromycin for 3 days by broth microdilution method; in short: as §2
[24] = system: Mycobacteroides abscessus; experiment: Antimicrobial activity against Mycobacterium abscessus isolate MAB30 at day 5 preincubated with 0.1 ug/ml for 3 days by broth microdilution method; in short: as §1
[25] = system: Mycobacteroides abscessus; experiment: Antimicrobial activity against Mycobacterium abscessus isolate MC1082 at day 14 preincubated with 0.1 ug/ml for 3 days by broth microdilution method; in short: as §1
[26] = system: Mycobacteroides abscessus; experiment: Antimicrobial activity against Mycobacterium abscessus isolate MC879-2 at day 7 by broth microdilution method; details: isolate MC879-2, 168 h
[27] = system: Mycobacteroides abscessus; experiment: Antimicrobial activity against Mycobacterium abscessus isolate MC1448 at day 7 by broth microdilution method; details: isolate MC1448, 168 h; in short: as §2
[28] = system: Mycobacteroides abscessus; experiment: Antimicrobial activity against Mycobacterium abscessus isolate MC1448 at day 3 preincubated with 0.1 ug/ml erythromycin for 3 days by broth microdilution method; in short: as §2
[29] = system: Mycobacteroides abscessus; experiment: Antimicrobial activity against Mycobacterium abscessus isolate MC958 at day 14 preincubated with 0.1 ug/ml erythromycin for 3 days by broth microdilution method; in short: as §4
[30] = system: Mycobacteroides abscessus; experiment: Antimicrobial activity against Mycobacterium abscessus isolate MC719 at day 14 preincubated with 0.1 ug/ml erythromycin for 3 days by broth microdilution method; in short: as §2
[31] = system: Mycobacteroides abscessus; experiment: Antimicrobial activity against Mycobacterium abscessus isolate MC720 at day 3 preincubated with 0.1 ug/ml for 3 days by broth microdilution method; in short: as §2
[32] = system: Mycobacteroides abscessus; experiment: Antimicrobial activity against Mycobacterium abscessus isolate MC879 at day 5 preincubated with 0.1 ug/ml for 3 days by broth microdilution method; in short: as §4
[33] = system: Mycobacteroides abscessus; experiment: Antimicrobial activity against Mycobacterium abscessus isolate MC719 at day 9 preincubated with 0.1 ug/ml for 3 days by broth microdilution method; in short: as §2
[34] = system: Mycobacteroides abscessus; experiment: Antimicrobial activity against Mycobacterium abscessus isolate MC719 at day 14 preincubated with 0.1 ug/ml for 3 days by broth microdilution method; in short: as §2

Question: With CC[C@H]1OC(=O)[C@H](C)[C@@H](O[C@H]2C[C@@](C)(OC)[C@@H](O)[C@H](C)O2)[C@H](C)[C@@H](O[C@@H]2O[C@H](C)C[C@H](N(C)C)[C@H]2O)[C@](C)(OC)C[C@@H](C)C(=O)[C@H](C)[C@@H](O)[C@]1(C)O [CLARITHROMYCIN] as the compound, how does the MIC [1] read?
Answer: > 32 µg/mL

Question: What about the MIC [2] of the same compound?
Answer: > 32 µg/mL

Question: What about the MIC [3] of the same compound?
Answer: > 32 µg/mL

Question: And the MIC [4]?
Answer: ≤ 2 µg/mL

Question: And the MIC [5]?
Answer: ≤ 2 µg/mL

Question: And the MIC [6]?
Answer: 16 µg/mL

Question: What about the MIC [7] of the same compound?
Answer: 16 µg/mL

Question: And the MIC [8]?
Answer: 16 µg/mL

Question: And the MIC [9]?
Answer: ≤ 0.5 µg/mL

Question: And the MIC [10]?
Answer: ≤ 0.5 µg/mL

Question: And the MIC [11]?
Answer: 1 µg/mL (≈ 1.34 µM)

Question: And the MIC [12]?
Answer: 8 µg/mL (≈ 10.7 µM)

Question: And the MIC [13]?
Answer: 8 µg/mL (≈ 10.7 µM)

Question: What about the MIC [14] of the same compound?
Answer: > 32 µg/mL

Question: And the MIC [15]?
Answer: > 32 µg/mL

Question: What about the MIC [16] of the same compound?
Answer: ≤ 0.5 µg/mL

Question: And the MIC [17]?
Answer: ≤ 0.5 µg/mL

Question: What about the MIC [18] of the same compound?
Answer: ≤ 0.5 µg/mL

Question: What about the MIC [19] of the same compound?
Answer: ≤ 0.5 µg/mL

Question: And the MIC [20]?
Answer: ≤ 0.5 µg/mL

Question: And the MIC [21]?
Answer: > 32 µg/mL

Question: And the MIC [22]?
Answer: > 32 µg/mL

Question: What about the MIC [23] of the same compound?
Answer: > 32 µg/mL

Question: And the MIC [24]?
Answer: ≤ 0.5 µg/mL

Question: And the MIC [25]?
Answer: ≤ 0.5 µg/mL

Question: And the MIC [26]?
Answer: > 32 µg/mL

Question: What about the MIC [27] of the same compound?
Answer: > 32 µg/mL

Question: And the MIC [28]?
Answer: > 32 µg/mL

Question: And the MIC [29]?
Answer: > 32 µg/mL

Question: What about the MIC [30] of the same compound?
Answer: > 32 µg/mL

Question: What about the MIC [31] of the same compound?
Answer: ≤ 0.5 µg/mL

Question: And the MIC [32]?
Answer: 4 µg/mL (≈ 5.35 µM)

Question: What about the MIC [33] of the same compound?
Answer: > 32 µg/mL

Question: What about the MIC [34] of the same compound?
Answer: > 32 µg/mL

From ChEMBL document CHEMBL1649139, “A novel gene, erm(41), confers inducible macrolide resistance to clinical isolates of Mycobacterium abscessus but is absent from Mycobacterium chelonae” (2009)
